# From ChEMBL document CHEMBL1255475, “Mutant prevention concentrations of four carbapenems against gram-negative rods” (2010)
# Experiments:
# Format in all cases: functional
# Pseudomonas aeruginosa [1] = experiment: Antibacterial activity against Pseudomonas aeruginosa P328 assessed as mutant prevention concentration after overnight incubation
# Pseudomonas aeruginosa [2] = experiment: Antibacterial activity against Pseudomonas aeruginosa P323 assessed as mutant prevention concentration after overnight incubation
# Escherichia coli [3] = experiment: Antibacterial activity against beta-lactamase-positive ESBL-positive Escherichia coli E446 incubated up to 7 days by agar dilution method; settings: E446, 168 h
# Outline: (§1)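 MIC by CLSI agar dilution, with quality-control strains in each run. Beta-lactamase status was set by 30 μg cefazolin Kirby-Bauer disk diffusion. ESBL status was set by cefotaxime and ceftazidime disks (30 μg) with and without clavulanic acid (10 μg).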
# Klebsiella pneumoniae [4] = experiment: Antibacterial activity against beta-lactamase-negative Klebsiella pneumoniae E360 assessed as mutant prevention concentration after overnight incubation
# Acinetobacter baumannii [5] = experiment: Antibacterial activity against Acinetobacter baumannii A884 assessed as mutant prevention concentration after overnight incubation
# Acinetobacter baumannii [6] = experiment: Antibacterial activity against Acinetobacter baumannii A849 assessed as mutant prevention concentration after overnight incubation
# Escherichia coli [7] = experiment: Antibacterial activity against beta-lactamase-negative Escherichia coli E347 assessed as mutant prevention concentration after overnight incubation
# Klebsiella pneumoniae [8] = experiment: Antibacterial activity against beta-lactamase-positive ESBL-negative Klebsiella pneumoniae E474 assessed as mutant prevention concentration after overnight incubation
# Outline: (§2)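 Overnight growth on blood trypticase soy agar (35°C, air) was resuspended in 0.9% saline and counted on drug-free Mueller-Hinton agar. […] Colonies were retested by agar dilution to confirm mutants. MPC was the lowest concentration preventing resistant-mutant growth.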
# Escherichia coli [9] = experiment: Antibacterial activity against beta-lactamase-positive ESBL-negative Escherichia coli E430 assessed as mutant prevention concentration after overnight incubation; outline: as §2
# Klebsiella pneumoniae [10] = experiment: Antibacterial activity against beta-lactamase-positive ESBL-negative Klebsiella pneumoniae E511 incubated up to 7 days by agar dilution method; settings: E511, 168 h
# Klebsiella pneumoniae [11] = experiment: Antibacterial activity against beta-lactamase-positive ESBL-negative Klebsiella pneumoniae E472 incubated up to 7 days by agar dilution method; settings: E472, 168 h
# Klebsiella pneumoniae [12] = experiment: Antibacterial activity against beta-lactamase-negative Klebsiella pneumoniae E420 incubated up to 7 days by agar dilution method; settings: E420, 168 h; outline: as §1
# Escherichia coli [13] = experiment: Antibacterial activity against beta-lactamase-positive ESBL-positive Escherichia coli E460 incubated up to 7 days by agar dilution method; settings: E460, 168 h; outline: as §1
# Pseudomonas aeruginosa [14] = experiment: Antibacterial activity against Pseudomonas aeruginosa P332 assessed as mutant prevention concentration after overnight incubation
# Klebsiella pneumoniae [15] = experiment: Antibacterial activity against beta-lactamase-positive ESBL-positive Klebsiella pneumoniae E478 assessed as mutant prevention concentration after overnight incubation; outline: as §2
# Klebsiella pneumoniae [16] = experiment: Antibacterial activity against beta-lactamase-negative Klebsiella pneumoniae E358 incubated up to 7 days by agar dilution method; settings: E358, 168 h
# Acinetobacter baumannii [17] = experiment: Antibacterial activity against Acinetobacter baumannii A896 assessed as mutant prevention concentration after overnight incubation
# Pseudomonas aeruginosa [18] = experiment: Antibacterial activity against Pseudomonas aeruginosa P365 assessed as mutant prevention concentration after overnight incubation
# Escherichia coli [19] = experiment: Antibacterial activity against beta-lactamase-positive ESBL-negative Escherichia coli E484 incubated up to 7 days by agar dilution method; settings: E484, 168 h
# Escherichia coli [20] = experiment: Antibacterial activity against beta-lactamase-positive ESBL-negative Escherichia coli E412 assessed as mutant prevention concentration after overnight incubation; outline: as §2
# Klebsiella pneumoniae [21] = experiment: Antibacterial activity against beta-lactamase-positive ESBL-negative Klebsiella pneumoniae E473 incubated up to 7 days by agar dilution method; settings: E473, 168 h
# Klebsiella pneumoniae [22] = experiment: Antibacterial activity against beta-lactamase-positive ESBL-negative Klebsiella pneumoniae E481 incubated up to 7 days by agar dilution method; settings: E481, 168 h
# Acinetobacter baumannii [23] = experiment: Antibacterial activity against Acinetobacter baumannii A908 assessed as mutant prevention concentration after overnight incubation
# Klebsiella pneumoniae [24] = experiment: Antibacterial activity against beta-lactamase-positive ESBL-negative Klebsiella pneumoniae E481 assessed as mutant prevention concentration after overnight incubation; outline: as §2
# Escherichia coli [25] = experiment: Antibacterial activity against beta-lactamase-positive ESBL-positive Escherichia coli E452 assessed as mutant prevention concentration after overnight incubation; outline: as §2
# Escherichia coli [26] = experiment: Antibacterial activity against beta-lactamase-negative Escherichia coli E348 incubated up to 7 days by agar dilution method; settings: E348, 168 h
# Escherichia coli [27] = experiment: Antibacterial activity against beta-lactamase-negative Escherichia coli E346 assessed as mutant prevention concentration after overnight incubation
# Klebsiella pneumoniae [28] = experiment: Antibacterial activity against beta-lactamase-negative Klebsiella pneumoniae E361 incubated up to 7 days by agar dilution method; settings: E361, 168 h
# Escherichia coli [29] = experiment: Antibacterial activity against beta-lactamase-positive ESBL-positive Escherichia coli E456 assessed as mutant prevention concentration after overnight incubation; outline: as §2
# Klebsiella pneumoniae [30] = experiment: Antibacterial activity against beta-lactamase-positive ESBL-negative Klebsiella pneumoniae E472 assessed as mutant prevention concentration after overnight incubation; outline: as §2
# Pseudomonas aeruginosa [31] = experiment: Antibacterial activity against Pseudomonas aeruginosa P335 assessed as mutant prevention concentration after overnight incubation
# Pseudomonas aeruginosa [32] = experiment: Antibacterial activity against Pseudomonas aeruginosa P320 assessed as mutant prevention concentration after overnight incubation
# Klebsiella pneumoniae [33] = experiment: Antibacterial activity against beta-lactamase-negative Klebsiella pneumoniae E362 incubated up to 7 days by agar dilution method; settings: E362, 168 h
# Pseudomonas aeruginosa [34] = experiment: Antibacterial activity against Pseudomonas aeruginosa P363 assessed as mutant prevention concentration after overnight incubation
# Pseudomonas aeruginosa [35] = experiment: Antibacterial activity against Pseudomonas aeruginosa P369 assessed as mutant prevention concentration after overnight incubation
# Klebsiella pneumoniae [36] = experiment: Antibacterial activity against beta-lactamase-negative Klebsiella pneumoniae E419 assessed as mutant prevention concentration after overnight incubation; outline: as §2
# Klebsiella pneumoniae [37] = experiment: Antibacterial activity against beta-lactamase-negative Klebsiella pneumoniae E417 incubated up to 7 days by agar dilution method; settings: E417, 168 h; outline: as §1
# Pseudomonas aeruginosa [38] = experiment: Antibacterial activity against Pseudomonas aeruginosa P352 assessed as mutant prevention concentration after overnight incubation
# Klebsiella pneumoniae [39] = experiment: Antibacterial activity against beta-lactamase-positive ESBL-negative Klebsiella pneumoniae E479 incubated up to 7 days by agar dilution method; settings: E479, 168 h
# Outline: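 MPC determination: overnight cultures on blood trypticase soy agar at 35°C in air were resuspended in 0.9% saline, and CFU were counted on drug-free Mueller-Hinton agar. […] Growth was retested by agar dilution to confirm mutants. MPC was the lowest concentration preventing resistant-mutant growth.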
# Escherichia coli [40] = experiment: Antibacterial activity against beta-lactamase-positive ESBL-positive Escherichia coli E451 incubated up to 7 days by agar dilution method; settings: E451, 168 h; outline: as §1
# Escherichia coli [41] = experiment: Antibacterial activity against beta-lactamase-positive ESBL-positive Escherichia coli E458 assessed as mutant prevention concentration after overnight incubation; outline: as §2
# Acinetobacter baumannii [42] = experiment: Antibacterial activity against Acinetobacter baumannii A850 assessed as mutant prevention concentration after overnight incubation
# Klebsiella pneumoniae [43] = experiment: Antibacterial activity against beta-lactamase-negative Klebsiella pneumoniae E419 incubated up to 7 days by agar dilution method; settings: E419, 168 h
# Escherichia coli [44] = experiment: Antibacterial activity against beta-lactamase-positive ESBL-positive Escherichia coli E456 incubated up to 7 days by agar dilution method; settings: E456, 168 h; outline: as §1
smiles,measurement,setting,value
C[C@@H](O)[C@H]1C(=O)N2C(C(=O)O)=C(S[C@@H]3CN[C@H](C(=O)N(C)C)C3)[C@H](C)[C@H]12 [MEROPENEM],MPC,Pseudomonas aeruginosa [1],16 µg/mL
same,MPC,Pseudomonas aeruginosa [2],4 µg/mL
same,MIC,Escherichia coli [3],0.03 µg/mL
same,MPC,Klebsiella pneumoniae [4],0.125 µg/mL
same,MPC,Acinetobacter baumannii [5],8 µg/mL
same,MPC,Acinetobacter baumannii [6],32 µg/mL
same,MPC,Escherichia coli [7],0.06 µg/mL
same,MPC,Klebsiella pneumoniae [8],16 µg/mL
same,MPC,Escherichia coli [9],0.125 µg/mL
same,MIC,Klebsiella pneumoniae [10],4 µg/mL
same,MIC,Klebsiella pneumoniae [11],4 µg/mL
same,MIC,Klebsiella pneumoniae [12],0.03 µg/mL
same,MIC,Escherichia coli [13],0.03 µg/mL
same,MPC,Pseudomonas aeruginosa [14],32 µg/mL
same,MPC,Klebsiella pneumoniae [15],8 µg/mL
same,MIC,Klebsiella pneumoniae [16],0.03 µg/mL
same,MPC,Acinetobacter baumannii [17],4 µg/mL
same,MPC,Pseudomonas aeruginosa [18],8 µg/mL
same,MIC,Escherichia coli [19],1 µg/mL
same,MPC,Escherichia coli [20],0.25 µg/mL
same,MIC,Klebsiella pneumoniae [21],2 µg/mL
same,MIC,Klebsiella pneumoniae [22],1 µg/mL
same,MPC,Acinetobacter baumannii [23],4 µg/mL
same,MPC,Klebsiella pneumoniae [24],16 µg/mL
same,MPC,Escherichia coli [25],0.06 µg/mL
same,MIC,Escherichia coli [26],0.03 µg/mL
same,MPC,Escherichia coli [27],0.06 µg/mL
same,MIC,Klebsiella pneumoniae [28],0.06 µg/mL
same,MPC,Escherichia coli [29],0.125 µg/mL
same,MPC,Klebsiella pneumoniae [30],32 µg/mL
same,MPC,Pseudomonas aeruginosa [31],32 µg/mL
same,MPC,Pseudomonas aeruginosa [32],>8 µg/mL
same,MIC,Klebsiella pneumoniae [33],0.06 µg/mL
same,MPC,Pseudomonas aeruginosa [34],>8 µg/mL
same,MPC,Pseudomonas aeruginosa [35],>4 µg/mL
same,MPC,Klebsiella pneumoniae [36],0.125 µg/mL
same,MIC,Klebsiella pneumoniae [37],0.06 µg/mL
same,MPC,Pseudomonas aeruginosa [38],8 µg/mL
same,MIC,Klebsiella pneumoniae [39],8 µg/mL
same,MIC,Escherichia coli [40],0.03 µg/mL
same,MPC,Escherichia coli [41],0.125 µg/mL
same,MPC,Acinetobacter baumannii [42],16 µg/mL
same,MIC,Klebsiella pneumoniae [43],0.06 µg/mL
same,MIC,Escherichia coli [44],0.03 µg/mL
